# This is a sample that favours compounds with a hit; in the whole collection about 3.7% have one here.
# aDG glyco act: activators of alpha-DG glycosylation, primary screen, uHTS, Pro5-aDG cells, AlphaScreen. alpha-DG glycosylation AlphaScreen (IIH6); 0% Pro5, 100% B10-LARGE cell signal. activation, % at 10 µM. actives 0.22% (n = 360,000);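 active = activation of at least 8% versus controls, or a plate z-score of at least 8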;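 also: Pro5 are CHO cells carrying HIG-tagged alpha-DG that lacks glycosylation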
# NR3A LBD binder: binders of NR3A ligand-binding domain, primary screen, biophysical, differential scanning fluorimetry, uHTS; Glutamate receptor ionotropic, NMDA 3A (GRIN3A) ligand-binding domain; NR3A LBD differential scanning fluorimetry, Tm shift; 0% = protein alone, 100% = glycine-bound protein; Tm shift relative to glycine control, % at 25 µM; actives 2.5% (n = 340,000); AID 1259313, 2017;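 active = melting temperature shift of at least 10% of the positive control shift, at one fixed dose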
# procasp7 counter: procaspase-7 activators, primary screen, counter-screen for procaspase-3 activator project, biochemical, absorbance, HTS, human. Caspase-7 (Homo sapiens), P55210. recombinant procaspase-7, Ac-DEVD-pNA absorbance 405 nm; D23A/D198A/D206A triple mutant, cannot self-cleave; scale: DMSO 0, 5 µM enzyme 100. activation, % at 8.5 µM. actives 0.093% (n = 330,000);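 active = percent activation above the screen-wide mean plus 3 SD, cut at about 25% in these data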
# Target sequence (P55210 whole entry D23A/D198A/D206A): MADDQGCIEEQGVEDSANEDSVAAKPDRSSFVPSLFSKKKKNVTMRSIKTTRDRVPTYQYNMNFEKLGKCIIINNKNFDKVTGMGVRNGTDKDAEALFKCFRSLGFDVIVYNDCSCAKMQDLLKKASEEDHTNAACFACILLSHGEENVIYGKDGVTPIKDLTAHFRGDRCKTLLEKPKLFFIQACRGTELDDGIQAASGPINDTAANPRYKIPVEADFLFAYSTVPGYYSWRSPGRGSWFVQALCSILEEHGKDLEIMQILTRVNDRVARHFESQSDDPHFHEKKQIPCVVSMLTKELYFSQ
#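 System: Uncleavable procaspase-7 mutant enzyme; Amount: 2 µM procaspase-7 mutant as dispensed; Schedule: 1 h compound preincubation, 2 h substrate cleavage, 25 °C; Measured by: 405 nm absorbance of p-nitroaniline; Evaluation: percent activation from buffer-corrected 0–120 min absorbance change; Control set: low DMSO alone, high DMSO plus 5 µM PC-7.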
# proCasp3 act: activators of human procaspase-3 D3A mutant, primary screen, biochemical, absorbance, PC-3 D3A mutant, single concentration. recombinant procaspase-3 D3A, Ac-DEVD-pNA absorbance 405 nm. actives 0.11% (n = 330,000). activation, % at 8.5 µM;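 active = activation above the mean of all tested compounds plus 3 SD, cut at about 21% in these data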;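 also: 0% = DMSO alone and 100% = DMSO wells spiked with extra 5 µM PC-3 D3A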
# Target sequence (P42574 whole entry D9A/D28A/D175A): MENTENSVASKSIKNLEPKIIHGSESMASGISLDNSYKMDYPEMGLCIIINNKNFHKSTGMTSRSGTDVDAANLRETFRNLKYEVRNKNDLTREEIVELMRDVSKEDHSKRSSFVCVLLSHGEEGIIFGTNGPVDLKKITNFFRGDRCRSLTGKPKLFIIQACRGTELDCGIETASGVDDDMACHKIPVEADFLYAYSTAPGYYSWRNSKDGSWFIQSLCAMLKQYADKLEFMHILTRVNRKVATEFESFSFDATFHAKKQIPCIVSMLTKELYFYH
#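 assay system = Procaspase-3 D3A mutant | signal = absorbance at 405 nm, 0 and 120 min | times = 1 h preincubation plus 2 h reaction at 25 °C | repeats = single replicate | read-out = % activation between DMSO and enzyme-spiked controls | medium = Zinc-free HEPES saline buffer with Triton X-100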
# MPTP inh: mitochondrial permeability transition pore inhibitors, primary screen, biochemical, isolated mouse mitochondria, absorbance. Ca2+ swelling absorbance, 30 min. inhibition, % at 10 µM. actives 1.4% (n = 360,000). AID 602449, 2012;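 active = inhibition of 50% or more, scaled per plate between neutral and stimulator controls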;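 also: 0% = DMSO wells given calcium and 100% = 1 mM EGTA wells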
# Rh123 counter: fluorescence retest of MPTP screen hits in isolated mitochondria, single concentration; AID 624504, 2012; inhibition, % at 10 µM; shares compounds with MPTP inh; membrane potential, Rhodamine 123 fluorescence; actives 78% (n = 5,000); in the data active = inhibition above about 22%;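 also: 0% = DMSO vehicle and 100% = positive control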
# MPTP swell DR: mitochondrial permeability transition pore inhibitors, dose response, biochemical, absorbance, uHTS hits. isolated mitochondria swelling. IC50, µM. shares compounds with MPTP inh. actives 58% (n = 780); in the data active = IC50 below about 20 µM
# MPTP cs DR: fluorescent counter-screen in isolated mitochondria, dose response, counter-screen for MPTP inhibitor project, biochemical, fluorescence, uHTS hits | shares compounds with MPTP inh | isolated mitochondria counterscreen, fluorescence read-out | IC50, µM | actives 49% (n = 780) | AID 651564, 2012; in the data active = IC50 below about 80 µM
# Active calls of the source: *; i = inactive; · = no result given.
SMILES,aDG glyco act,NR3A LBD binder,procasp7 counter,proCasp3 act,MPTP inh,Rh123 counter,others
O=C1c2ccccc2C(=O)N1c1ccc(Cc2ccncc2)cc1,0.0,0.0,0.7,-0.7,54.0*,15.6,MPTP swell DR=i;MPTP cs DR=27.2*
Cc1cc(C)cc(-n2cccc2/C=C2/C(=N)N3C(=NC2=O)SN=C3S(C)(=O)=O)c1,-0.2,1.3,-5.5,-10.1,62.7*,49.6*,
O=C(CCCOc1ccc(Cl)cc1Cl)N/N=C/c1ccc(Cl)cc1,0.2,8.1,5.3,4.7,4.6,·,
CCOC1=C2CN(S(=O)(=O)c3ccc(C)cc3)C(c3ccc(C)cc3)CC2N(S(=O)(=O)c2ccc(C)cc2)C(c2ccccc2)C1 (configuration not stated),1.8,·,·,·,-1.2,·,
NS(=O)(=O)c1ccc(NC(=S)Nc2cc(Cl)c(Cl)cc2Cl)cc1,-0.3,-3.3,13.5,2.1,88.0*,92.0*,
Cc1cc(F)ccc1S(=O)(=O)Nc1ccccc1C(=O)Nc1ccccc1-c1nc2ccccc2[nH]1,0.7,18.3*,-2.5,4.9,72.2*,68.5*,
CCOc1ncccc1C(=O)N(C)CC(=O)Nc1ccc(C)cc1,-0.1,0.1,8.1,-3.0,0.4,·,
Cc1cc(N2CCN(C)CC2)ccc1NC(=O)c1ccc(-c2ccc(Cl)cc2)o1,0.8,·,-0.9,4.4,54.4*,-17.7,
Cc1ccc(-c2noc(CCC(=O)NC3CCN(Cc4ccccc4)CC3)n2)cc1,1.6,-0.8,·,·,72.1*,4.7,MPTP swell DR=i;MPTP cs DR=34.2*
COc1ccc(NS(=O)(=O)c2ccc(N3CCCC3)c(NC(=S)Nc3ccc(SC(F)F)cc3)c2)cc1,1.8,11.8*,-17.8,-11.2,64.2*,81.2*,
c1ccc(COc2ccc(OCCCCN3CCCCC3)cc2)cc1,3.2,-0.4,4.8,-5.2,74.1*,-0.5,MPTP swell DR=6.71*;MPTP cs DR=19.4*
N/C(=N\OC(=O)COc1ccc2ccccc2c1)c1cccnc1,0.8,-2.1,-6.0,0.6,60.8*,83.6*,
CCOC(=O)c1cnc2ccc(OCC)cc2c1NCc1ccccc1OC,0.4,20.1*,-0.9,11.2,84.6*,99.2*,
COc1cc(CCc2ccccc2)c(C(=O)O)c(O)c1C/C=C(/C)CCC=C(C)C,-0.2,10.0*,0.0,-9.4,86.6*,55.7*,
CCc1nc2ccc(C(=O)NCCc3ccccn3)cn2c1N(C)Cc1ccc(N(C)C)cc1,-0.1,·,·,·,0.5,·,
Cc1cccc(NC(=S)NC(C)CCc2ccccc2)c1 (configuration not stated),1.8,-5.3,-7.1,-2.1,30.4,·,
COc1ccc(NC(=S)Nc2cccc([N+](=O)[O-])c2)cc1,0.3,23.2*,-8.8,-3.6,84.7*,86.7*,
COc1ccc(CNc2ncnc3c2[nH]c2ccccc23)cc1,1.8,-7.1,5.5,-3.1,90.8*,90.9*,
O=S(=O)(Nc1cc(Cl)ccc1-n1cncn1)c1cc(Br)ccc1Br,0.3,22.5*,0.2,4.3,65.8*,92.8*,
COC(=O)c1cccc(NS(=O)(=O)c2ccc(OC)c(OC)c2)c1C,0.7,-0.1,-8.3,6.5,55.5*,20.7*,
CC(C)C(C)NC(=O)COc1ccc(Sc2ccc(OCC(=O)NC(C)C(C)C)cc2)cc1 (configuration not stated),4.8,-6.4,4.4,2.1,78.9*,89.1*,
CC(=O)Nc1ccc(NC(=O)CSc2nc3ccccc3o2)cc1,0.0,-9.3,-5.3,-6.1,0.3,·,
C=CCn1c(SCC(=O)c2cccs2)nc2sc(CC)cc2c1=O,5.0,1.1,-5.3,6.4,91.2*,76.9*,
CCOc1ccccc1NC(=O)CSc1nc2nc(-c3cccs3)cc(C(F)(F)F)c2c(=O)[nH]1,0.0,2.1,1.2,-26.1,69.3*,54.9*,
Cc1ccc2nc(C3CCCCC3)c(Cc3ccsc3)n2c1,-0.3,·,·,·,-0.5,·,
SMILES,aDG glyco act,NR3A LBD binder,procasp7 counter,proCasp3 act,MPTP inh,Rh123 counter,others
CCCCCCCc1nc2sc3c(c2c(=O)n1N)CC(C)(C)OC3,0.9,-2.7,11.8,4.1,4.0,·,
CSCCC(c1nc2ccccc2[nH]1)n1c(=O)c(-c2cc3ccccc3[nH]2)nc2ccccc21 (configuration not stated),1.1,·,·,·,2.5,·,
Cc1nn(C)cc1CN(C)Cc1ccc(OCC(O)CN2CCCCC2)cc1 (configuration not stated),0.1,0.8,8.5,11.0,1.6,·,
Cc1ccc(NC(=O)c2csc(-c3ccccc3)c2C)cc1,0.0,-26.1,·,·,11.0,·,
O=C(NC(NC(=S)Nc1c(Cl)cccc1Cl)C(Cl)(Cl)Cl)c1cccc([N+](=O)[O-])c1 (configuration not stated),3.6,9.2,1.1,-6.5,72.7*,53.9*,
CSc1ccccc1NC(=O)Nc1ccc(F)c(Cl)c1,0.3,41.8*,2.6,4.2,92.8*,74.5*,
CC(C)(C)NC(=S)Nc1ccc(Br)cc1,0.3,-7.9,-1.1,1.8,50.8*,66.1*,
CCC(=O)OCOc1ccc(/C=C2/CCC(CN(C)C)C2=O)cc1 (configuration not stated),-0.4,1.0,·,·,-0.3,·,
O=C(O)CCCCCNc1nc2ncn(Cc3ccccc3)c2c(=O)[nH]1,-0.3,-1.0,9.1,6.6,0.3,·,
CC(C)(C)OC(=O)N[C@@H](Cc1ccccc1)c1nnc(S(=O)(=O)Cc2ccccc2)o1,·,·,-19.1,-18.6,·,·,
Cc1oc(-c2ccc(Cl)cc2)nc1CS(=O)CC(=O)NCCCN1CCN(Cc2ccccc2)CC1 (configuration not stated),3.8,-2.8,-2.6,-0.6,63.0*,53.4*,
CCOC(=O)[C@]12CCCC=C1N(Cc1ccc(Cl)cc1Cl)C(=O)[C@H](CC(=O)NCC13CC4CC(CC(C4)C1)C3)C2,0.0,·,·,·,0.4,·,
O=C(CCNC(=O)c1ccccc1Cl)NN=Cc1ccccc1[N+](=O)[O-],-0.1,-0.3,2.4,5.4,-0.2,·,
Cn1cc(CNCc2cn(C)nc2-c2ccc(C3CCCCC3)cc2)cn1,0.3,-0.6,9.1,1.7,91.7*,-5.8,MPTP swell DR=8.8*;MPTP cs DR=71.2*
O=C(O)c1cc([N+](=O)[O-])ccc1C(=O)Nc1cccc([N+](=O)[O-])c1,-0.1,1.9,6.2,-3.5,-0.7,·,
